This is a sample that favours compounds with a hit; in the whole collection about 2.5% have one here.
SENP8 block-1 – human SENP8 protease inhibitors, primary screen, biochemical, fluorescence, Nedd8 protein substrate, uHTS; recombinant SENP8; inhibition, % at 20 µM; hit rate 0.64% among 360,000; in the data active = inhibition mostly above about 40%, no sharp cut-off; inactive = mostly below about 27%
SENP6 block – SENP6 protease inhibitors, primary screen, biochemical, luminescence, uHTS; inhibition, % at 10 µM; hit rate 1.8% among 330,000; Recombinant SENP6 catalytic domain, aminoluciferin luminescence;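 active = inhibition above about 50% at the single tested dose, limit read from the data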;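 also: plate controls were DMSO wells with enzyme for no effect and DMSO wells lacking enzyme for full effect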
Target sequence (Q9GZR1 628-1112 limits assumed): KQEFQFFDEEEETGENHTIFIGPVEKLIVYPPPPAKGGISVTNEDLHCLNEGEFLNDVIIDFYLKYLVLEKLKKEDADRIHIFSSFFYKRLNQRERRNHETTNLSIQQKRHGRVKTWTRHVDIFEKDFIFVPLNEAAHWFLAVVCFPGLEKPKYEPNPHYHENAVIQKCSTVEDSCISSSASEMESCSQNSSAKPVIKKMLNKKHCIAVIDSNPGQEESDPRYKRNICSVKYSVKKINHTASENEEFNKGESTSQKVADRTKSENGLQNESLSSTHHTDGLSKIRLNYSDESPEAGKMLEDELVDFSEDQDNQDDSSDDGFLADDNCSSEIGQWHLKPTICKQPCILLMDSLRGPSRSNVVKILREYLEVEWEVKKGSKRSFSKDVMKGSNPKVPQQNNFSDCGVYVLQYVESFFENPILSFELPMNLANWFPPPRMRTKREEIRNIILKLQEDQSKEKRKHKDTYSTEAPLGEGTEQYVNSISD
SENP8 block-2 – SENP8 protease inhibitors, primary screen, biochemical, luminescence. Sentrin-specific protease 8 (Homo sapiens), Q96LD8. purified SENP8, Z-RLRGG-aminoluciferin cleavage. inhibition, % at 10 µM. hit rate 1.2% among 330,000. AID 2540, 2010; in the data active = inhibition above about 50%
SENP7 inh – SENP7 protease inhibitors, primary screen, biochemical, luminescence, uHTS; recombinant SENP7, Z-RLRGG-aminoluciferin luminescence, 40 min; AID 434973, 2010; Sentrin-specific protease 7 (Homo sapiens), Q9BQF6; hit rate 1.5% among 330,000; inhibition, % at 5 µM;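 active = inhibition above about 50% at the single test dose, limit read from the data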;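 also: plate controls were DMSO with enzyme for no effect and no enzyme buffer wells for full effect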
SENP1 FRET inh – human SENP1 catalytic domain inhibitors, primary screen, biochemical, FRET, uHTS; Sentrin-specific protease 1 (Homo sapiens), Q9P0U3; recombinant SENP1 catalytic domain, CyPet-SUMO1-YPet FRET cleavage; inhibition, % at 10 µM; hit rate 0.21% among 360,000; AID 624204, 2012;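 active = inhibition at least 30% at 10 µM, raw YFP signal under a set limit, fluorescence ratio 0.5 to 1.5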;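 also: 0% = enzyme with DMSO and 100% = no enzyme wells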
Target sequence (Q9P0U3 419-644 limits assumed): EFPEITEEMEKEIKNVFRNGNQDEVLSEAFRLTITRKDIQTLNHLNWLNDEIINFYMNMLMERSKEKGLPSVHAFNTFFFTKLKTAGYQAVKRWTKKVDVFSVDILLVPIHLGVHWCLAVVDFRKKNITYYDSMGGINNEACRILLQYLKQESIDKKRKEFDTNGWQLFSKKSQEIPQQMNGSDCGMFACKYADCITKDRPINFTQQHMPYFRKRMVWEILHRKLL
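Assay system – human recombinant His6-tagged SENP1 catalytic domain enzyme · Input – SENP1 enzyme, 20 pM final · Buffer or medium – Tris pH 8 buffer plus EDTA, NaCl, BME, BSA, NP40, catalase · Schedule – 50 min reaction at room temperature · Technique – FRET read of cyan and yellow fluorescence · Control set – no-enzyme wells low, DMSO-plus-enzyme wells high control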
SENP8 conf – SENP8 protease inhibitors, retest, confirmation, biochemical, luminescence, single concentration; hit rate 40% among 6,200; Recombinant SENP8, Z-RLRGG-aminoluciferin luminescence, 60 min; shares compounds with SENP7 inh; AID 488912, 2010; inhibition, % at 12.5 µM;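 active = mean inhibition across replicates above about 50%, limit read from the data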
SENP6 confirm – SENP6 protease inhibitors, confirmation, biochemical, luminescence, single concentration | shares compounds with SENP7 inh | recombinant SENP6, Z-RLRGG-aminoluciferin luminescence | inhibition, % at 12.5 µM | hit rate 58% among 6,200 | AID 488915, 2010
SENP7 conf – SENP7 protease inhibitors, retest, confirmation, biochemical, luminescence, single concentration; shares compounds with SENP7 inh; recombinant SENP7, Z-RLRGG-aminoluciferin luminescence, 40 min; inhibition, % at 12.5 µM; hit rate 69% among 6,200
Casp3 select – caspase-3 protease inhibitors, confirmation, selectivity assay for SENP inhibitor project, biochemical, single concentration | shares compounds with SENP7 inh | purified caspase-3, Z-DEVD-aminoluciferin luminescence, 60 min | inhibition, % at 12.5 µM | hit rate 60% among 6,200;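 active = mean inhibition above about 50%, limit read from the data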;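 also: plate controls were enzyme with DMSO for no effect and wells without caspase-3 for full effect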
Luc interf – interferes with luciferase luminescence in SENP counter-screen | AID 488919 | hit rate 39% among 6,200 | inhibition, % at 12.5 µM | Pre-incubated SENP8/Z-RLRGG-aminoluciferin, luciferase luminescence interference | shares compounds with SENP7 inh;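 active = mean inhibition above about 50% when retested at one dose, limit read from the data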;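 also: plate controls were DMSO wells with completed reaction for no effect and substrate without enzyme for full effect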
* marks the source's active call; other numbers are inactive results; i = inactive; . = not tested or not shown.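 The calls were made as follows, unless noted: active = mean inhibition above about 50% in the one-dose retest (limit read from the data); inactive = the rest.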

SMILES	SENP8 block-1	SENP6 block	SENP8 block-2	SENP7 inh	SENP1 FRET inh	SENP8 conf	SENP6 confirm	SENP7 conf	Casp3 select	Luc interf
COc1ccc(C(=O)Nc2nnc(-c3ccccc3)s2)cc1	-117.7	-16.3	-7.0	9.6	-2.2	.	.	.	.	.
O=C(Nc1ccc2ccccc2c1)C(=O)C1C(=O)Nc2ccccc21 (stereo not given)	.	92.2*	84.0*	77.5*	.	73.1*	73.8*	88.7*	76.7*	8.0
COc1ccc2[nH]c3c(=O)n(Cc4ccc(C(=O)N5CCC(C(N)=O)CC5)cc4)c(=S)[nH]c3c2c1	-300.0	68.6*	66.5*	56.6*	0.6	73.1*	72.0*	87.3*	68.2*	41.1
O=C(COc1ccc2ccccc2c1)Nc1ccccc1C(=O)O	-5.7	55.1*	34.3	7.3	-0.1	54.3*	50.8*	27.3	49.8	23.4
CC(=O)Nc1cccc(NC(=O)c2cccc3cccnc23)c1	16.6	12.6	-0.2	9.6	-0.9	.	.	.	.	.
O=[N+]([O-])c1ccc(/C=N/Nc2ncccc2[N+](=O)[O-])s1	33.4	40.7	27.0	90.7*	8.7	23.1	22.1	19.1	35.4	5.7
Cc1ccc(C(=O)COC(=O)c2cccc(NC(=O)c3ccc([N+](=O)[O-])cc3[N+](=O)[O-])c2)cc1	9.8	66.9*	34.5	66.3*	0.0	22.4	43.6	68.8*	45.1	46.1
Cc1c(Cl)cccc1NC(=O)CSc1nncn1-c1ccccn1	0.8	-10.9	2.2	-2.2	0.3	.	.	.	.	.
CCOC(=O)c1c(N)sc(C(=O)Nc2ccc3c(c2)OCO3)c1C	1.4	97.0*	92.4*	97.6*	-4.6	10.3	97.7*	102.6*	95.6*	96.1*
CC1CCN(C(=O)CCNS(=O)(=O)c2ccc3c(c2)oc(=O)n3C)CC1	17.7	12.7	3.5	-3.1	1.8	.	.	.	.	.
COC(=O)[C@@H](Cc1c[nH]c2ccccc12)NC(=O)c1ccc2c(c1)OCO2	6.8	59.2*	53.2*	64.6*	0.5	49.6	47.3	83.1*	67.0*	67.9*
CCOc1cccc(C(=O)Nc2ccc3ccccc3c2)c1	2.4	92.9*	88.4*	92.2*	0.5	7.4	65.7*	98.9*	48.5	2.4
CCC(=O)Nc1ccc2c(c1)C(=O)c1ccccc1C2=O	18.3	15.9	7.6	37.9	2.7	.	.	.	.	.
CCCCOc1ccc(C(=O)NC)cc1	21.9	-8.2	-19.3	-10.0	0.7	.	.	.	.	.
Cc1nc2c(C)cccn2c(=O)c1NC(=O)c1ccc2c(c1)OCO2	-89.2	-8.0	-3.0	-9.5	0.1	.	.	.	.	.
Cc1[nH]n(-c2ccc([N+](=O)[O-])cc2)c(=O)c1/C=N/N1CCOCC1	32.1	78.4*	44.2	57.6*	0.7	-7.8	-5.3	16.9	36.1	39.8
O=C(Nc1ccc2c(c1)OCCO2)c1ccccc1	5.3	67.8*	60.7*	79.0*	2.2	4.2	61.0*	90.3*	87.1*	67.6*
Cc1ccc(C(O)c2ncc(-c3ccccc3Cl)[nH]2)cc1 (stereo not given)	17.7	.	.	.	2.6	.	.	.	.	.
CCS(=O)(=O)N1CCN(c2ccc([N+](=O)[O-])c(NCc3ccccc3)c2)CC1	34.8	-17.0	4.1	2.5	3.8	.	.	.	.	.
O=C(/C=C/Nc1ccc([N+](=O)[O-])cc1Br)c1cccc2ccccc12	-5.8	87.2*	8.6	85.6*	-30.6	14.9	15.8	27.3	13.9	1.3
CCOC(=O)c1ccc2nc(NC(=O)c3cccs3)sc2c1	-446.4	56.3*	91.7*	96.5*	-0.2	-23.4	49.8	86.1*	51.3*	13.7
CC1=C(C#N)C(C)(C)C(C#N)=C(C)N1	-57.1	.	.	.	-0.5	.	.	.	.	.
O=C(CC(=O)c1ccccc1)Nc1cccc([N+](=O)[O-])c1	5.8	.	.	.	-1.5	.	.	.	.	.
O=C(CSc1ccccn1)N/N=C/c1cc([N+](=O)[O-])ccc1O	26.8*	52.2*	6.3	14.6	-1.3	33.2	26.2	65.2*	57.9*	35.5
O=C(COC(=O)[C@H](Cc1c[nH]c2ccccc12)NC(=O)c1ccc(Cl)cc1)Nc1ccc2c(c1)OCO2	17.6	-9.6	0.4	-1.8	-1.0	.	.	.	.	.
SMILES	SENP8 block-1	SENP6 block	SENP8 block-2	SENP7 inh	SENP1 FRET inh	SENP8 conf	SENP6 confirm	SENP7 conf	Casp3 select	Luc interf
Cc1cccc([C@@H]2[C@@H]3C(=O)N(Cc4ccccc4)C(=O)[C@@H]3[C@]3(C)C(=O)N(c4ccc(C(F)(F)F)cc4)C(=O)N23)c1	-1.3	-17.2	-6.5	7.0	0.2	.	.	.	.	.
Cc1ccc(CN2C(=O)CSCC2(C)C(=O)NC(C)C)cc1 (stereo not given)	10.9	.	.	.	3.4	.	.	.	.	.
CCOC(=O)C1(CC2CCCCO2)CCN(S(=O)(=O)c2cccc(F)c2)CC1 (stereo not given)	-0.2	-18.7	-3.5	3.8	-0.7	.	.	.	.	.
COc1cccc(NC(=O)c2ccc3c(c2)OCCO3)c1	10.6	93.9*	94.2*	97.3*	1.3	97.0*	97.7*	101.8*	97.3*	95.9*
Nc1c(C(=O)NCc2ccccc2)c2nc3ccccc3nc2n1-c1ccc2c(c1)OCO2	-260.7	67.6*	30.4	-2.9	-53.3	11.2	12.0	-2.8	3.3	-0.5
CCCSc1nc2c(cnn2-c2ccccc2)c(=O)n1N	5.6	31.5	21.8	35.8	0.6	.	.	.	.	.
Cc1ccc(S(=O)(=O)/N=C(/NNC(=O)c2cccc(Cl)c2)c2ccccc2)cc1	10.0	78.2*	49.1	68.2*	2.8	13.6	24.9	62.7*	42.7	45.3
Cc1cc(=O)n2[nH]c(-c3ccccc3)cc2n1	-73.9	12.0	-12.3	5.9	0.0	.	.	.	.	.
Cc1ccc(Cn2c(C3CCCN3c3nc(C)cs3)nc3cc(C(F)(F)F)ccc32)cc1 (stereo not given)	19.7	-13.5	-1.8	-4.7	-2.6	.	.	.	.	.
CCOc1ccc(-n2nc3ccc(N)cc3n2)cc1	-428.7	86.3*	79.4*	40.8	-33.5	85.1*	44.8	1.0	2.2	66.0*
O=C(O)c1ccc(COc2ccccc2Cl)cc1	2.4	71.6*	57.0*	31.0	-0.2	8.1	66.2*	91.4*	85.1*	70.5*
Cc1ccc(-c2nnc(OCc3nc4ccccc4n3C)c3ccccc23)cc1	19.0	-16.1	-0.8	-2.3	2.6	.	.	.	.	.
C=CCN(Cc1cccc(OC)c1OC)C(=O)Oc1ccccc1	0.7	-6.1	-9.8	5.0	2.6	.	.	.	.	.
